These results are taken from ChEMBL document CHEMBL4477200, “Design, Synthesis, and Preclinical Evaluation of 4-Substituted-5-methyl-furo[2,3-d]pyrimidines as Microtubule Targeting Agents That Are Effective against Multidrug Resistant Cancer Cells” (J Med Chem, 2016).

Active and inactive are the calls of the source. The calls are words filed in the database; no cut-off is given here.

Experiment [1] concerns HeLa. The experiment in a line: Cell cycle arrest in human HeLa cells assessed as accumulation at G2/M phase at 5 times IC50 after 18 hrs by flow cytometry (reference value: 17.11 +/- 1.09%). The format is functional. For orientation: Flow cytometry measures light scatter and fluorescence of single cells or particles in a stream.
Another experiment concerns the target Tubulin (Homo sapiens) (UniProt P68371+Q9H4B7+P0DPH7+P68366+Q13509+Q71U36+P04350+Q3ZCM7+P07437+P68363+Q9BQE3+Q6PEY2+Q13885+Q9BVA1+Q9BUF5). The experiment is described as follows: Induction of microtubule disruption in human HeLa cells assessed as multipolarization of spindle at 5 times IC50 incubated for 18 hrs by indirect immunofluorescence analysis relative to vehicle-treated control. The format is cell-based. The procedure, abridged:
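Mitotic spindles and microtubules were imaged by indirect immunofluorescence with a β-tubulin antibody and compared with vehicle-treated cells.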

The target in the next experiment is Tubulin (Bos taurus, UniProt Q6B856+Q862L2+Q862F3). The experiment in a line: Inhibition of tubulin assembly in bovine brain […] assessed as reduction in turbidity increase preincubated for 15 mins followed by GTP addition measured for 20 mins by spectrophotometric analysis. The procedure, abridged: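 Purified bovine brain tubulin, 1.0 mg/mL (10 µM), was preincubated 15 min at 30 °C in 0.8 M monosodium glutamate (pH 6.6) with compound and 4% DMSO. Mixtures were chilled and 0.4 mM GTP added. Turbidity was followed for 20 min at 30 °C. IC50 is the concentration halving the turbidity increase, interpolated between tested concentrations.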

For experiment [2], the target named is T1, Tubulin (Bos taurus) (UniProt Q6B856+Q862L2+Q862F3). The experiment in a line: Displacement of [3H]colchicine from tubulin in bovine brain homogenate at 1 uM incubated for 10 mins by DEAE-cellulose filter assay. The format is tissue-based. Background: Displacement assays read how much labelled ligand stays bound in the presence of the test substance.
Experiment [3] concerns the target T1, Tubulin (Bos taurus). The experiment in a line: Inhibition of [3H]colchicine binding to tubulin in bovine brain homogenate at 5 uM incubated for 10 mins by DEAE-cellulose filter assay. The format is tissue-based.
Experiment [4] deals with SK-OV-3. The experiment in a line: Cytotoxicity against human SKOV3 cells assessed as growth inhibition after 48 hrs by SRB assay. Conditions: SK-OV-3, 48 h. The format is functional, cell-based. In a few lines:
(§1)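 SRB assay; IC50 is the mean of three independent experiments, each run in triplicate. Cells were kept at 37 °C under 5% CO2. HeLa and SK-OV-3 lines (parental and MDR1-M6/6) were grown in Basal Medium Eagle with 10% FBS, 1% GlutaMAX and 50 µg/mL gentamycin. HeLa WTβIII was grown in DMEM with 10% FBS.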
Background: Sulforhodamine B stains cellular protein and so reports cell mass.

Experiment [5] has as its system SK-OV-3. The experiment is described as follows: Antiproliferative activity against multidrug resistant human SKOV3 cells expressing MDR1-M6/6 after 48 hrs by SRB assay. The format is functional, cell-based. Conditions: SK-OV-3, 48 h. The procedure, abridged:
as §1

Experiment [6] relates to HeLa. The experiment in a line: Antiproliferative activity against human HeLa cells after 48 hrs by SRB assay. The format is functional, cell-based. In a few lines:
as §1

In experiment [7] the test system is HeLa. The experiment in a line: Antiproliferative activity against multidrug resistant human HeLa cells expressing wild type beta3 tubulin after 48 hrs by SRB assay. The format is functional, cell-based. The procedure, abridged: as §1
The subject of experiment [8] is SK-OV-3. The experiment in a line: Relative ratio of IC50 for human SKOV3 cells expressing MDR1-M6/6 to IC50 for human SKOV3 cells. The format is functional. In a few lines: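 Rr is the IC50 in Pgp-expressing SK-OV-3 MDR1-M6/6 cells divided by the IC50 in parental SK-OV-3 cells. Both IC50s come from the SRB assay, averaging three independent experiments run in triplicate.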

For experiment [9], the system named is HeLa. The experiment is described as follows: Relative ratio of IC50 for human HeLa cells expressing wild type beta3 tubulin to IC50 for human HeLa cells. The format is functional.
Experiment [10] concerns Tubulin (Rattus norvegicus). The experiment in a line: Induction of microtubule depolymerization in rat A10 cells at 2 times EC50 incubated for 18 hrs by indirect immunofluorescence analysis.
In the next experiment the test system is MDA-MB-435. The experiment in a line: Antitumor activity against human MDA-MB-435 cells xenografted in nude mouse assessed as tumor growth inhibition at 20 mg/kg, ip dosed on days 0 , 2, 4, 6, 8 and 11 relative to control.

On to `CCN(c1ccc(OC)cc1)c1ncnc2occ(C)c12`, for which the Activity in the experiment on HeLa [1] amounted to 63.76%. The outcome (on Tubulin (Homo sapiens); in experiment [10]) was Active. Besides, the IC50 is 970 nM on Tubulin; 14.5 nM with SK-OV-3 [4]; 18.3 nM in the experiment with SK-OV-3 [5]; 15.8 nM in the experiment with HeLa [6]; 14.6 nM in the experiment on HeLa [7]. The figures for the inhibition at Tubulin (Bos taurus) [2] and on Tubulin (Bos taurus) [3] were 84% and 95%, respectively. Moreover, the “Ratio IC50” value stood at 1.3 with SK-OV-3 [8] and 0.9 with HeLa [9].

For the compound `CCCN(c1ccc(OC)cc1)c1ncnc2occ(C)c12`, the Activity with HeLa [1] is given as 89.25%. In addition, the outcome (at Tubulin (Homo sapiens); in experiment [10]) was Active. Also, the IC50 was determined as 1100 nM on Tubulin; 40.3 nM in the experiment with SK-OV-3 [4]; 71 nM in the experiment on SK-OV-3 [5]; 33.8 nM in the experiment on HeLa [6]; 35.3 nM in the experiment with HeLa [7]. Moreover, the inhibition on Tubulin (Bos taurus) [2] turned out to be 75%; on Tubulin (Bos taurus) [3] it was 92%. Also, the “Ratio IC50” value was 1.8 in the experiment with SK-OV-3 [8] and 1 in the experiment on HeLa [9].

Take `CCc1ccc(N(C)c2ncnc3occ(C)c23)cc1`: in the experiment with HeLa [1], the Activity was 76.19%. Besides, the result (on Tubulin (Homo sapiens); in experiment [10]) was Active. Further, the IC50 in the experiment with SK-OV-3 [4] stood at 156 nM; with SK-OV-3 [5] it was 162 nM; in the experiment on HeLa [6] it was 120 nM; in the experiment on HeLa [7], 159 nM. Besides, the results for the “Ratio IC50” value with SK-OV-3 [8] and in the experiment with HeLa [9] were 1 and 1.3, respectively.

With `COc1ccc(N(c2ncnc3occ(C)c23)C(C)C)cc1`, the IC50 on Tubulin stood at 3000 nM. Moreover, the inhibition at Tubulin (Bos taurus) [3] stood at 47%.

For `CCCCN(c1ccc(OC)cc1)c1ncnc2occ(C)c12`, the Activity in the experiment on HeLa [1] worked out at 64.96%. In addition, the result (at Tubulin (Homo sapiens); in experiment [10]) was Active. For the same compound, the IC50 at Tubulin amounted to 1300 nM; with SK-OV-3 [4], 148 nM; in the experiment with SK-OV-3 [5] it was 200 nM; with HeLa [6] it was 111 nM; with HeLa [7], 116 nM. Moreover, the inhibition at Tubulin (Bos taurus) [2] was found to be 61%; at Tubulin (Bos taurus) [3] it was 87%. In addition, the “Ratio IC50” value is on record as 1.4 in the experiment on SK-OV-3 [8] and 1 in the experiment on HeLa [9].

For `CC(=O)O[C@H]1C(=O)[C@@]2(C)[C@H]([C@H](OC(=O)c3ccccc3)[C@]3(O)C[C@H](OC(=O)[C@H](O)[C@@H](NC(=O)c4ccccc4)c4ccccc4)C(C)=C1C3(C)C)[C@]1(OC(C)=O)CO[C@@H]1C[C@@H]2O`, the TGI entry in the experiment on MDA-MB-435 is “Active”.

As for `COc1ccc(/C=C\c2cc(OC)c(OC)c(OC)c2)cc1O` [COMBRETASTATIN A4], the Activity with HeLa [1] turned out to be 67.58%.

Consider `CSc1ccc(N(C)c2ncnc3occ(C)c23)cc1`, for which the Activity in the experiment on HeLa [1] is recorded as 64.09%. Also, the outcome (on Tubulin (Homo sapiens); in experiment [10]) was Active. Moreover, the IC50 on Tubulin stood at 1200 nM; in the experiment with SK-OV-3 [4], 18.6 nM; in the experiment on SK-OV-3 [5] it was 32.1 nM; with HeLa [6] it was 15.7 nM; in the experiment with HeLa [7], 14.9 nM. Further, the inhibition on Tubulin (Bos taurus) [2] is 79%; at Tubulin (Bos taurus) [3] it was 94%. For the same compound, the “Ratio IC50” value in the experiment with SK-OV-3 [8] stood at 1.7; with HeLa [9], 0.9.

A word on the IC50: it is the concentration needed to halve the response being measured. The inhibition is the relative decrease from the control value, in per cent. High values mean a response far below the control, low ones a response near the control.
